Laboratory results reported in ChEMBL document CHEMBL1132410, “5-Chloro-N-(4-methoxy-3-piperazin-1-yl- phenyl)-3-methyl-2-benzothiophenesulfon- amide (SB-271046): a potent, selective, and orally bioavailable 5-HT6 receptor antagonist” (J Med Chem, 1999).
Each block holds one compound with its values, some of them ahead of it.

Assays:
[1] = biological target: 5-hydroxytryptamine receptor 6 (Homo sapiens, UniProt P50406); test: Binding affinity against human cloned 5-hydroxytryptamine 6 receptor in HeLa cells using [3H]LSD; format: cell-based
Method in brief: (§1)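 Radioligand binding at human cloned receptors; cell hosts and radioligands as listed per line: 5-HT1A, 5-HT2A, 5-HT2B, 5-HT2C and 5-HT7 in HEK 293 cells; 5-HT1B, 5-HT1D, 5-HT1E, 5-HT1F, D2 and D3 in CHO cells; 5-HT6 in HeLa cells. Values are the mean of at least two determinations, each within 0.2 log unit of the mean.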

[2] = species on record: Homo sapiens; test: Selectivity for 5-HT6 receptors with respect to the 5-HT1A, 5-HT1B, 5-HT1D, 5-HT1E, 5-HT1F, 5-HT2A, 5-HT2B, 5-HT2C, 5-HT4, 5-HT7, Alpha-1B, D2, D3 receptors.
[3] = biological target: T1, 5-hydroxytryptamine receptor 1A (Homo sapiens, UniProt P08908); test: Compound was tested for its binding affinity against 5-hydroxytryptamine 1A receptor in human cloned receptors in HEK 293 cells using [3H]8-OH-DPAT; format: cell-based, HEK293; method in brief: as §1
T1 sequence (P08908 whole entry): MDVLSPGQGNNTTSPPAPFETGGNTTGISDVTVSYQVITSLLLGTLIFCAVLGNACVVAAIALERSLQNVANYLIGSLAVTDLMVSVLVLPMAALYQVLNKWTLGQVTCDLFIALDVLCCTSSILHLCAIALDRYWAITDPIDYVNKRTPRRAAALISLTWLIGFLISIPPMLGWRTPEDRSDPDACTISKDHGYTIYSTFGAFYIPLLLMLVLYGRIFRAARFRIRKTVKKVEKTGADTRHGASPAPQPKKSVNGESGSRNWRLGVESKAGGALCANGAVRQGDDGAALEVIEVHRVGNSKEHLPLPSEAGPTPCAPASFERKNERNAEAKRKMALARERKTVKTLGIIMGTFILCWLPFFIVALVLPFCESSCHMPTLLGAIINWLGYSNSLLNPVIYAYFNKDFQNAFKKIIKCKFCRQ

[4] = biological target: 5-hydroxytryptamine receptor 1B (Homo sapiens, UniProt P28222); test: Compound was tested for its binding affinity against human cloned 5-hydroxytryptamine 1B receptor in CHO cells using [3H]5-HT; format: cell-based; method in brief: as §1
[5] = biological target: 5-hydroxytryptamine receptor 1D (Homo sapiens, UniProt P28221); test: Compound was tested for its binding affinity against human cloned 5-hydroxytryptamine 1D receptor in CHO cells using [3H]5-HT; format: cell-based; method in brief: as §1
[6] = biological target: 5-hydroxytryptamine receptor 1E (Homo sapiens, UniProt P28566); test: Compound was tested for its binding affinity against cloned human 5-hydroxytryptamine 1E receptor in CHO cells using [3H]-5-HT; format: cell-based; method in brief: as §1
[7] = biological target: 5-hydroxytryptamine receptor 2A (Homo sapiens, UniProt P28223); test: Compound was tested for its binding affinity against 5-hydroxytryptamine 2A receptor in human cloned receptors in HEK 293 cells using [3H]ketanserin; format: cell-based, HEK293; method in brief: as §1
[8] = biological target: T2, 5-hydroxytryptamine receptor 1F (Homo sapiens, UniProt P30939); test: Compound was tested for its binding affinity against 5-hydroxytryptamine 1F receptor in human cloned receptors in CHO cells using [3H]5-HT; format: cell-based; method in brief: as §1
T2 sequence (P30939 whole entry): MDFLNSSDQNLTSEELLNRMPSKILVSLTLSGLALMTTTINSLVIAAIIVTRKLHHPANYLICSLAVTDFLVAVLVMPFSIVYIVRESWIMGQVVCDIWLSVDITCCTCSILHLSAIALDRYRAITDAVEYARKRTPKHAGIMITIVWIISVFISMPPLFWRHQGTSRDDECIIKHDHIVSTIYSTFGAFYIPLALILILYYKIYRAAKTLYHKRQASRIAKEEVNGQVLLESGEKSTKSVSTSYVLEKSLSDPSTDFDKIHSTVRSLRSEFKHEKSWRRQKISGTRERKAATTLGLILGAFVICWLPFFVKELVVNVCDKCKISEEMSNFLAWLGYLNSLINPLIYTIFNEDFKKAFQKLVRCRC

[9] = biological target: 5-hydroxytryptamine receptor 2B (Homo sapiens, UniProt P41595); test: Compound was tested for its binding affinity against cloned human 5-hydroxytryptamine 2B receptor in HEK 293 cells using [3H]5-HT; format: cell-based, HEK293; method in brief: as §1
[10] = biological target: 5-hydroxytryptamine receptor 4 (Homo sapiens, UniProt Q13639); test: Compound was tested for its binding affinity against 5-hydroxytryptamine 4 receptor
[11] = biological target: 5-hydroxytryptamine receptor 7 (Homo sapiens, UniProt P34969); test: Compound was tested for its binding affinity against human cloned 5-hydroxytryptamine 7 receptor in HEK 293 cells using [3H]5-CT; format: cell-based, HEK293; method in brief: as §1
[12] = biological target: T3, Alpha-1B adrenergic receptor (Homo sapiens, UniProt P35368); test: Compound was tested for its binding affinity against adrenergic Alpha-1B adrenergic receptor
T3 sequence (P35368 whole entry): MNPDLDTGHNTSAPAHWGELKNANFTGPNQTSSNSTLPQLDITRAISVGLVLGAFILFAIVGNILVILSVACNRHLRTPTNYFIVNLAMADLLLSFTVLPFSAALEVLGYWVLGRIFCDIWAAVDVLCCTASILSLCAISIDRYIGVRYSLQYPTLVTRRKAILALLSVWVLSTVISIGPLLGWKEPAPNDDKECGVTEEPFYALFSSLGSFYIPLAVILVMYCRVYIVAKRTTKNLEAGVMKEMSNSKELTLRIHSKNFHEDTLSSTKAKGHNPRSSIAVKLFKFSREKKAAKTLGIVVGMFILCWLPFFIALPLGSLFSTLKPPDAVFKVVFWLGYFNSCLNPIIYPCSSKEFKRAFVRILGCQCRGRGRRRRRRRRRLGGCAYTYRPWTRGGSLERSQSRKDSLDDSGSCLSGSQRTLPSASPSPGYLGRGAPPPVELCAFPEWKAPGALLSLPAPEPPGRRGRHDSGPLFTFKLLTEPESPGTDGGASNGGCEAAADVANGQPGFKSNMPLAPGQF

[13] = biological target: T4, Cytochrome P450 1A2 (Homo sapiens, UniProt P05177); test: Inhibition of human cytochrome P450 1A2 activity as caffeine N3 demethylation (500 uM); format: ADME
T4 sequence (P05177 whole entry): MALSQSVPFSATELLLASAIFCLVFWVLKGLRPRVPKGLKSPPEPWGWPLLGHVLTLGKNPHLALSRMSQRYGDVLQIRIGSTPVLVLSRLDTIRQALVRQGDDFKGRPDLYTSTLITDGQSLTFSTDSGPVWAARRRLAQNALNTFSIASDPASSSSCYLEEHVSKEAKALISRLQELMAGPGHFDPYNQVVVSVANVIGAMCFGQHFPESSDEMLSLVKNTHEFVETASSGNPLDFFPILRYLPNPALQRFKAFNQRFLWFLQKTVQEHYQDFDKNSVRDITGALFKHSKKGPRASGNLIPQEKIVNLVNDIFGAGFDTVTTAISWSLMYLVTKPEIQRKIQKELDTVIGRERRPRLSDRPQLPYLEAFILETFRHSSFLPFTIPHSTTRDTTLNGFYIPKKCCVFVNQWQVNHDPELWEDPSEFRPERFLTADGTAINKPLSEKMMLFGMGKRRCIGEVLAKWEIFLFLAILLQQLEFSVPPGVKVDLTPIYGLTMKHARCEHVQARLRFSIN
Method in brief: (§2)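 Heterologously expressed human CYP isoforms in isoform-selective assays, with substrate at its Km. CYP1A2: caffeine N3-demethylation (500 μM). CYP2C9: tolbutamide methylhydroxylation (100 μM). CYP2C19: S-mephenytoin 4-hydroxylation (100 μM). CYP2D6: bufuralol 1'-hydroxylation (10 μM). CYP3A4: total cyclosporin oxidation (1 μM). IC50 is the mean of duplicate determinations, agreeing within 10%.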

[14] = biological target: Cytochrome P450 2C19 (Homo sapiens, UniProt P33261); test: Inhibition of human cytochrome P450 2C19 as S-mephenytoin-4-hydroxylation (100 uM); format: ADME; method in brief: as §2
[15] = biological target: Cytochrome P450 2C9 (Homo sapiens, UniProt P11712); test: Inhibitory potential of human cytochrome P450 2C9 as Tolbutamide methylhydroxylation (100 uM); format: ADME; method in brief: as §2
[16] = biological target: Cytochrome P450 2D6 (Homo sapiens, UniProt P10635); test: Inhibition of human cytochrome P450 2D6 as bufuralol 1''-hydroxylation (10 uM); format: ADME; method in brief: as §2
[17] = biological target: Cytochrome P450 3A4 (Homo sapiens, UniProt P08684); test: Inhibition of human cytochrome P450 3A4 as total cyclosporin oxidation (1 uM); format: ADME
Method in brief: as §2, with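 “μM).” for “μM). IC50 is the mean of duplicate determinations, agreeing within 10%.”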

[18] = biological target: D(3) dopamine receptor (Homo sapiens, UniProt P35462); test: Compound was tested for its binding affinity against Dopamine receptor D3 in human cloned receptors in CHO cells using [125 I]iodosulpride; format: cell-based; method in brief: as §1
[19] = biological target: D(2) dopamine receptor (Homo sapiens, UniProt P14416); test: Compound was tested for its binding affinity against Dopamine receptor D2 in human cloned receptors in CHO cells using [125 I]iodosulpride; format: cell-based; method in brief: as §1
[20] = biological target: T5, 5-hydroxytryptamine receptor 2C (Homo sapiens, UniProt P28335); test: Compound was tested for its binding affinity against human cloned 5-hydroxytryptamine 2C receptor in HEK 293 cells using [3H]mesulergine; format: cell-based, HEK293; method in brief: as §1
T5 sequence (P28335 whole entry): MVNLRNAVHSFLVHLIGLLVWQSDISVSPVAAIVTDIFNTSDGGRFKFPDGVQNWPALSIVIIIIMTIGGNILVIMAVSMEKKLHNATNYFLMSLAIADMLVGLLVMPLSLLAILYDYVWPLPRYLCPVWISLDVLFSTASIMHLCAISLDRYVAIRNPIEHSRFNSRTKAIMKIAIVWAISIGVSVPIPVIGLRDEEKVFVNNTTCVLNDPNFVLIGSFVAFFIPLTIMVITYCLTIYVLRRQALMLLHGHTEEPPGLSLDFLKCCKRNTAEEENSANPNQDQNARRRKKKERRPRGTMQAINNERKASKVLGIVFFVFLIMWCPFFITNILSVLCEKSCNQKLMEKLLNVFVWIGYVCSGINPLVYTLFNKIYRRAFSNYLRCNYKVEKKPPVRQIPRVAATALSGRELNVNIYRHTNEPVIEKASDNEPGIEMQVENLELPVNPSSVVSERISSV

[21] = biological target: T3, Alpha-1B adrenergic receptor; test: Compound was tested for its binding affinity against Alpha-1B adrenergic receptor

Chain of 5-hydroxytryptamine receptor 1B (P28222 whole entry): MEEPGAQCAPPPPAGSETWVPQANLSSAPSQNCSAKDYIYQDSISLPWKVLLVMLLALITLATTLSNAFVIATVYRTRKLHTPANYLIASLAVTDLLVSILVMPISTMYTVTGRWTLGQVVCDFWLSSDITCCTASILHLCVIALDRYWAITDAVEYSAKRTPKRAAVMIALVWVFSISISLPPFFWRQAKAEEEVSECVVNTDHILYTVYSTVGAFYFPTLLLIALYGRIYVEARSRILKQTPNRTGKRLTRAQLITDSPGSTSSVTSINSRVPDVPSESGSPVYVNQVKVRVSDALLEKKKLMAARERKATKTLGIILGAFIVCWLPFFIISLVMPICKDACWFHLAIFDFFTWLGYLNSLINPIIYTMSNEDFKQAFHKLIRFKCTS
Chain of D(2) dopamine receptor (P14416 whole entry): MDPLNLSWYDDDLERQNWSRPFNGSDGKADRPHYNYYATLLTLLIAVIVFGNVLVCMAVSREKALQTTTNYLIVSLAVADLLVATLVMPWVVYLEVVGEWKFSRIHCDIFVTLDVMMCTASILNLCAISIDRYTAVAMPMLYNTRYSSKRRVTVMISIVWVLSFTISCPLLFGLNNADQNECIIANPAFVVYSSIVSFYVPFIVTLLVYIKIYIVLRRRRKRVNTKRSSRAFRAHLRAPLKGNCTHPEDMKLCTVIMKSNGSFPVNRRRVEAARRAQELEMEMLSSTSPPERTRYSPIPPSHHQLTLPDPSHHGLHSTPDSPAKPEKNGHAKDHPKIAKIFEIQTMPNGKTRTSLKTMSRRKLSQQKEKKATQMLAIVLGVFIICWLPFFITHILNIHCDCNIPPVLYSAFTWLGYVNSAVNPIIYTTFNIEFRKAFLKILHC
Chain of 5-hydroxytryptamine receptor 1E (P28566 whole entry): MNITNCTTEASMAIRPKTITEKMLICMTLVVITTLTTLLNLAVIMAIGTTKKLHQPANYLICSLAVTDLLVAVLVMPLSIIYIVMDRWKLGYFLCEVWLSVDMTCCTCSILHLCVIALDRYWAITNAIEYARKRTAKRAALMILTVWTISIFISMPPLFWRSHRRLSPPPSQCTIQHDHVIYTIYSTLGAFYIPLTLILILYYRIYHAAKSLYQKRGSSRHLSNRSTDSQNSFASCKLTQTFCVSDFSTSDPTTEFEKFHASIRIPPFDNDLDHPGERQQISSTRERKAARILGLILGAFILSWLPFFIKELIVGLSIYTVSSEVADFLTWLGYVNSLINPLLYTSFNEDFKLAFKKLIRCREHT
Chain of 5-hydroxytryptamine receptor 2A (P28223 whole entry): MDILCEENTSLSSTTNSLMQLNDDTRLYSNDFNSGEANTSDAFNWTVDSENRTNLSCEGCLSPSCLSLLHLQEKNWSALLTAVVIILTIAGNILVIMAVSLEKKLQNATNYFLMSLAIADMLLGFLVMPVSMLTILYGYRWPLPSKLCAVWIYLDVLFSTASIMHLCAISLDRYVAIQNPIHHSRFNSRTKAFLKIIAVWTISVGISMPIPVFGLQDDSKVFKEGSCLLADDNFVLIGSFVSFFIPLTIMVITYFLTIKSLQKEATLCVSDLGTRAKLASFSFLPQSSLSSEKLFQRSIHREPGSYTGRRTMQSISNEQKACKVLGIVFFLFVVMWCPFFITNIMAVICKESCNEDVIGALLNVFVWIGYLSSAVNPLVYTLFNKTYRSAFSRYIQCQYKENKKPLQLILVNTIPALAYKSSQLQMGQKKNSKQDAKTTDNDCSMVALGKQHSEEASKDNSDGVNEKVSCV
Chain of 5-hydroxytryptamine receptor 6 (P50406 whole entry): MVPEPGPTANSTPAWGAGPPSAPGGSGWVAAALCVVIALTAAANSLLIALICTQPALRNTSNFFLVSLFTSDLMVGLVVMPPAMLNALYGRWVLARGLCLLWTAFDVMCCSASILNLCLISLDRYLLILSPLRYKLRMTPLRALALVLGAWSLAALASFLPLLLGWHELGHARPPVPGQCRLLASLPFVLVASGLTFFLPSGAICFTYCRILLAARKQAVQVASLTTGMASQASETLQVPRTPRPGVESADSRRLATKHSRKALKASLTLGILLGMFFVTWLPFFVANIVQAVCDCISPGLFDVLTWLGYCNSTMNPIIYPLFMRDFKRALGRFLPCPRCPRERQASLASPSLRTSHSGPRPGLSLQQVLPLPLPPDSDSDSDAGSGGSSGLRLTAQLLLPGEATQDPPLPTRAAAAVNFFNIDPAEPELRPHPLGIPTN
Chain of 5-hydroxytryptamine receptor 2B (P41595 whole entry): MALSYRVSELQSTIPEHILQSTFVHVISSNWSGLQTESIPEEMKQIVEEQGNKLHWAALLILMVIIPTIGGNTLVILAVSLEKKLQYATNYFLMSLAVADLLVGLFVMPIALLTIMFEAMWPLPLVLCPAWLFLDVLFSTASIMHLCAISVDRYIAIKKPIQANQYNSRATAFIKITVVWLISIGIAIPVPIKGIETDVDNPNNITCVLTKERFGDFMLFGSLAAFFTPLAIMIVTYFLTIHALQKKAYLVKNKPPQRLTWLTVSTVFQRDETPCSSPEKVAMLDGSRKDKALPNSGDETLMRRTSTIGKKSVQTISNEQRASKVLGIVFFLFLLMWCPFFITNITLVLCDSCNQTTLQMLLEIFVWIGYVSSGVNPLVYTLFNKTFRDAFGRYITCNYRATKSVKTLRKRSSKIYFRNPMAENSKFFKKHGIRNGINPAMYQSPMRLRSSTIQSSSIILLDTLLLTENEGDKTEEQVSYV
Chain of 5-hydroxytryptamine receptor 1D (P28221 whole entry): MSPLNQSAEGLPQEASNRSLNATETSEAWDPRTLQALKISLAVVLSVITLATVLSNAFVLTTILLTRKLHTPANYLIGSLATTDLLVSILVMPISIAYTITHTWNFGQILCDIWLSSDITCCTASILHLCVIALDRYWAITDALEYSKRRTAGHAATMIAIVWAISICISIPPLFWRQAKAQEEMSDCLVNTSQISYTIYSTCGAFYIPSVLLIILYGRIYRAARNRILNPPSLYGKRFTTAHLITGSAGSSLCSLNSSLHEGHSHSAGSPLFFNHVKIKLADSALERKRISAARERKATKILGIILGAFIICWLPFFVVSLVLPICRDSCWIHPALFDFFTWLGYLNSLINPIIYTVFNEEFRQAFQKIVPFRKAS
Chain of 5-hydroxytryptamine receptor 4 (Q13639 whole entry): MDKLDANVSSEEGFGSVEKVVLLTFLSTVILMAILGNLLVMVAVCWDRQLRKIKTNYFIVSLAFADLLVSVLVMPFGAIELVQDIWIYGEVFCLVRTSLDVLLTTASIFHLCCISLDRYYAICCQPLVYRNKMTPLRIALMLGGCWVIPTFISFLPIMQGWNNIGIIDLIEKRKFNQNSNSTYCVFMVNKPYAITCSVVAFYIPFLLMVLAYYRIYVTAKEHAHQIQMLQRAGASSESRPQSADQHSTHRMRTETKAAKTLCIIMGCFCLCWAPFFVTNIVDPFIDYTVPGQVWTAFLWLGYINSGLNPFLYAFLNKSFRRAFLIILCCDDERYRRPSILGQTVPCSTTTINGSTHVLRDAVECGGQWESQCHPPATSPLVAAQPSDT
Chain of Cytochrome P450 2D6 (P10635 whole entry): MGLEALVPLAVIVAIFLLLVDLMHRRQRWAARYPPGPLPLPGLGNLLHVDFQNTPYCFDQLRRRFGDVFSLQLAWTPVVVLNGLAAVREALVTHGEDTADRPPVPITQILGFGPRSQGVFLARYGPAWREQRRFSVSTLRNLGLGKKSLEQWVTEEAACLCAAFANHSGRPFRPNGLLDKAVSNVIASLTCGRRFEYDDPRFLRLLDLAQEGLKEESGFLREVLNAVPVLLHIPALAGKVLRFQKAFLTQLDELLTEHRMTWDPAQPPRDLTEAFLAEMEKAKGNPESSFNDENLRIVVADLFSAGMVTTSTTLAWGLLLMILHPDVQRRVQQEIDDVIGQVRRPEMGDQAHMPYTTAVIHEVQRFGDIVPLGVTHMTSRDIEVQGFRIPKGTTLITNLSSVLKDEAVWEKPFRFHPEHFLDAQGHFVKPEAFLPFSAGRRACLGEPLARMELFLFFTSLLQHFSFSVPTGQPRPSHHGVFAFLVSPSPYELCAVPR
Chain of 5-hydroxytryptamine receptor 7 (P34969 whole entry): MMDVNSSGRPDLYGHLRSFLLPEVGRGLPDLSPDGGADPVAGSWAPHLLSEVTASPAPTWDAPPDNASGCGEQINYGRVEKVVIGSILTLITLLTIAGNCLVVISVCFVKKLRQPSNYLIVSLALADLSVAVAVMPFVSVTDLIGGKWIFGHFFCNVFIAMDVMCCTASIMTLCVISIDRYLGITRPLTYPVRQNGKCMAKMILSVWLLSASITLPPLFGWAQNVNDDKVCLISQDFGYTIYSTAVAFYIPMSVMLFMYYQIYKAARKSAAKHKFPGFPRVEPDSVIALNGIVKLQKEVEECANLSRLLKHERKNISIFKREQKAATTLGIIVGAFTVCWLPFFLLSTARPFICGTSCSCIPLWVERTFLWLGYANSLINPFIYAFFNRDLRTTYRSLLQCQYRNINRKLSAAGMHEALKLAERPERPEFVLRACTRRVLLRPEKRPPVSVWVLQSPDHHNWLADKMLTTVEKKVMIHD
Chain of Cytochrome P450 2C9 (P11712 whole entry): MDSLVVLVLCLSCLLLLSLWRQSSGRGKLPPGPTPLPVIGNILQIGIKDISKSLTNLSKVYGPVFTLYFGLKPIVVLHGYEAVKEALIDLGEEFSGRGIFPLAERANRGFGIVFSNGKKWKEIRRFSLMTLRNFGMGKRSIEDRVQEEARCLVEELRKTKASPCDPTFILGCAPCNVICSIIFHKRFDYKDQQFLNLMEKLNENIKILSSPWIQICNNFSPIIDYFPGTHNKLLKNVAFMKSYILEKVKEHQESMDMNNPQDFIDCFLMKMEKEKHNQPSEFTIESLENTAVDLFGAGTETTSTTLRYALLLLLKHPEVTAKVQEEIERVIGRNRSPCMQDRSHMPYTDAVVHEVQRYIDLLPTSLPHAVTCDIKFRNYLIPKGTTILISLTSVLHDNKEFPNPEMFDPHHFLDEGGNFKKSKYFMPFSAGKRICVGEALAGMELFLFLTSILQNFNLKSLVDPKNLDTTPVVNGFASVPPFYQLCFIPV

Compound: COc1ccc(NS(=O)(=O)c2cccc(C#N)c2)cc1N1CCN(C)CC1
Ki [1]: 63.1 nM

Compound: COc1ccc(NS(=O)(=O)c2cn(C)cn2)cc1N1CCN(C)CC1
Ki [1]: 794 nM

Compound: COc1ccc(NS(=O)(=O)c2sc3ccc(Cl)cc3c2C)cc1N1CCNCC1
Ki [4]: 794 nM | Ki [5]: 251 nM | Ki [6]: > 10000 nM | Ki [7]: > 2510 nM | Ki [8]: > 1000 nM | Ki [9]: > 3980 nM | Ki [12]: 2000 nM | IC50 [13]: 66000 nM | IC50 [14]: 26000 nM | IC50 [15]: > 100000 nM | IC50 [16]: 32000 nM | Ki [19]: 2510 nM | Ki [20]: 2000 nM

Compound: COc1ccc(NS(=O)(=O)c2ccc([N+](=O)[O-])cc2)cc1N1CCN(C)CC1
Ki [1]: 79.4 nM

Compound: COc1ccc(NS(=O)(=O)c2cc(Cl)cc(Cl)c2)cc1N1CCN(C)CC1
Ki [1]: 2 nM | Selectivity [2]: > 100

Compound: CNc1cc(NS(=O)(=O)c2ccc(N)cc2)cc(NC)n1
Ki [1]: 12.6 nM

Compound: CNc1cc(NS(=O)(=O)c2ccc(N)cc2)nc(NC)n1
Ki [1]: 50.1 nM

The remaining lines, values ahead:

Ki [1]: 1 nM | Selectivity [2]: > 125
Compound: COc1ccc(NS(=O)(=O)c2cc(I)ccc2C)cc1N1CCN(C)CC1

Ki [3]: 251 nM | Ki [4]: 398 nM | Ki [5]: 251 nM | Ki [6]: 1580 nM | Ki [7]: 1260 nM | Ki [8]: 316 nM | Ki [9]: 631 nM | Ki [10]: 2510 nM | Ki [11]: 2510 nM | Ki [1]: 5.01 nM | Ki [12]: 2510 nM | IC50 [13]: 10000 nM | IC50 [14]: 46000 nM | IC50 [15]: > 100000 nM | IC50 [16]: 11000 nM | IC50 [17]: 6000 nM | Ki [18]: 794 nM | Ki [19]: 3980 nM | Ki [20]: 1000 nM
Compound: COc1ccc(NS(=O)(=O)c2ccc(Br)cc2)cc1N1CCN(C)CC1

Ki [3]: 501 nM | Ki [4]: 794 nM | Ki [5]: 200 nM | Ki [6]: 2510 nM | Ki [7]: 1000 nM | Ki [8]: 251 nM | Ki [9]: 1000 nM | Ki [10]: 3160 nM | Ki [11]: 3160 nM | Ki [21]: 2000 nM | Ki [18]: 200 nM | Ki [19]: 794 nM | Ki [20]: 501 nM
Compound: COc1ccc(NS(=O)(=O)c2sc3ccc(Cl)cc3c2C)cc1N1CCN(C)CC1

Ki [1]: 10 nM | Selectivity [2]: 80
Compound: COc1ccc(NS(=O)(=O)c2ccccc2)cc1N1CCN(C)CC1

Ki [1]: 1.26 nM | Selectivity [2]: > 300
Compound: COc1ccc(NS(=O)(=O)c2c(C)sc3ccc(Cl)cc23)cc1N1CCN(C)CC1

Ki [1]: 3.16 nM | Selectivity [2]: > 300
Compound: COc1ccc(NS(=O)(=O)c2c(F)c(Br)cc(F)c2Br)cc1N1CCN(C)CC1

Ki [1]: 0.794 nM | Selectivity [2]: > 200
Compound: COc1ccc(NS(=O)(=O)c2cccc(I)c2)cc1N1CCN(C)CC1

Ki [1]: 0.794 nM | Selectivity [2]: > 250
Compound: COc1ccc(NS(=O)(=O)c2ccc3c(Cl)cccc3c2)cc1N1CCN(C)CC1
